Laboratory results published in ChEMBL document CHEMBL2010670, “Discovery of a clinical stage multi-kinase inhibitor sodium (E)-2-{2-methoxy-5-[(2',4',6'-trimethoxystyrylsulfonyl)methyl]phenylamino}acetate (ON 01910.Na): synthesis, structure-activity relationship, and biological activity” (J Med Chem, 2011).
The source made the active and inactive calls.

Legend:
[1] = system: DU-145; assay: Cell cycle arrest in human DU145 cells assessed as accumulation of cells in G2/M phase after 24 hrs by propidium iodide staining-based flow cytometric analysis; type: functional
Procedure, shortened: (§1)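 DMEM with 10% FBS; 1.0 × 10⁶ cells/dish, treated 24 h after plating and harvested 24 h after treatment. Trypsinized cells were pooled with floating cells, PBS-washed and fixed in ice-cold 70% ethanol for ≥24 h. Cells were stained with propidium iodide plus RNase A for 30 min at 37 °C. DNA content was read by flow cytometry with cell-cycle modelling.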

[2] = system: A549; assay: Induction of apoptosis in human A549 cells assessed as caspase 3/7 activity at 0.25 uM after 24 hrs by luminescence assay; type: functional, cell-based
Procedure, shortened: (§2)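 A549 cells seeded at 3,600 cells/well in DMEM + 10% FBS, adhered overnight at 37 °C, then exposed to varying compound concentrations or DMSO for 24 h. Viability read first as fluorescence 3 h after CellTiter-Blue addition. Caspase-Glo 3/7 was then added to the same wells, developed 2 h at room temperature, and luminescence read; n=3.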

[3] = system: DU-145; assay: Cell cycle arrest in human DU145 cells assessed as accumulation of cells containing subG1 content of DNA at 0.1 to 1 uM after 24 hrs by propidium iodide staining-based flow cytometric analysis; type: functional; procedure, shortened: as §1
[4] = system: DU-145; assay: Induction of apoptosis in human DU145 cells assessed as PARP1 cleavage at 0.25 to 5 uM after 48 hrs by Western blot analysis; type: functional, cell-based
Procedure, shortened: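 DU145 or HFL-1 cells plated at 3.0 × 10⁶ per […], treated 24 h later with DMSO or compound for 48 h. Frozen pellets lysed in 1% NP40/PBS with protease inhibitors. Equal protein run on 10% SDS-PAGE, transferred to nitrocellulose, probed with anti-PARP antibody, ECL detection.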

[5] = system: A549; assay: Induction of apoptosis in human A549 cells assessed as cell viability at 0.25 uM after 24 hrs by fluorescence assay; type: functional, cell-based; procedure, shortened: as §2

Measured: Activity

COc1cc(OC)c(/C=C/S(=O)(=O)Cc2ccc(OC)c(NCC(=O)O)c2)c(OC)c1
active: [1] Dose-dependent effect | [2] | [3] | [4] | [5]
